{"source": "ChEMBL document CHEMBL1158764", "about": "“Cytotoxic sesquiterpene lactones from Eupatorium kiirunense, a coastal plant of Taiwan” (2005)", "assay_type_in_all_cases": "functional", "details_in_all_cases": "read-out: ED50 (the source's name)", "key": {"[1]": {"test": "Cytotoxicity against human HEPA 59T/VGH cells by methylene blue staining method", "procedure,_shortened": "(§1)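 Tumor cells cultured in RPMI-1640 medium and exposed to test sample for 72 h. Growth inhibition read by methylene blue staining (absorbance). ED50 taken as the concentration giving 50% reduction of absorbance relative to untreated cells.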"}, "[2]": {"system": "KB", "test": "Cytotoxicity against human KB cells by methylene blue staining method", "procedure,_shortened": "as §1"}, "[3]": {"system": "HeLa", "test": "Cytotoxicity against human HeLa cells by methylene blue staining method", "procedure,_shortened": "as §1"}}, "data": [{"smiles": "C=C1C(=O)O[C@H]2/C=C(/COC(C)=O)[C@@H](O)C[C@H]3O[C@@]3(C)C[C@@H](OC(=O)/C(C)=C/C)[C@@H]12", "values": [{"measurement": "EC50", "setting": "[1]", "value": 7, "unit": "µg/mL"}, {"measurement": "EC50", "setting": "[2]", "value": 4.3, "unit": "µg/mL"}, {"measurement": "EC50", "setting": "[3]", "value": 7.5, "unit": "µg/mL"}]}, {"smiles": "C=C1C(=O)O[C@H]2/C=C(/C)[C@H](O)C[C@H]3O[C@@]3(C)C[C@@H](OC(=O)/C(C)=C/C)[C@@H]12", "values": [{"measurement": "EC50", "setting": "[1]", "value": 4.4, "unit": "µg/mL"}, {"measurement": "EC50", "setting": "[2]", "value": 3.2, "unit": "µg/mL"}, {"measurement": "EC50", "setting": "[3]", "value": 3.1, "unit": "µg/mL"}]}, {"smiles": "COc1cccc2c1C(=O)c1c(O)c3c(c(O)c1C2=O)C[C@@](O)(C(=O)CO)C[C@@H]3O[C@H]1C[C@H](N)[C@H](O)[C@H](C)O1", "note": "[DOXORUBICIN]", "values": [{"measurement": "EC50", "setting": "[1]", "value": 0.19, "unit": "µg/mL"}, {"measurement": "EC50", "setting": "[2]", "value": 0.15, "unit": "µg/mL"}, {"measurement": "EC50", "setting": "[3]", "value": 0.14, "unit": "µg/mL"}]}, {"smiles": "C=C1C(=O)O[C@@H]2/C=C(\\C)C(=O)/C=C/[C@](C)(O)C[C@@H](OC(=O)/C(C)=C/C)[C@@H]12", "note": "[EUPAHELIANGOLIDE A]", "values": [{"measurement": "EC50", "setting": "[1]", "value": 3.5, "unit": "µg/mL"}, {"measurement": "EC50", "setting": "[2]", "value": 3.5, "unit": "µg/mL"}, {"measurement": "EC50", "setting": "[3]", "value": 3.3, "unit": "µg/mL"}]}, {"smiles": "C=C1C(=O)O[C@H]2[C@H]1[C@H](OC(=O)/C(C)=C/C)CC(=C)[C@H](O)[C@@H]1O[C@@H]1[C@]1(C)O[C@H]21", "note": "[EUPAKIRUNSIN A]", "values": [{"measurement": "EC50", "setting": "[1]", "value": 4.4, "unit": "µg/mL"}, {"measurement": "EC50", "setting": "[2]", "value": 5.5, "unit": "µg/mL"}, {"measurement": "EC50", "setting": "[3]", "value": 8.9, "unit": "µg/mL"}]}, {"smiles": "C=C1C(=O)O[C@H]2/C=C(\\C)[C@H](O)/C=C\\[C@](C)(O)C[C@@H](OC(=O)/C(C)=C/C)[C@@H]12", "note": "[EUPAKIRUNSIN B]", "values": [{"measurement": "EC50", "setting": "[1]", "value": "> 20", "unit": "µg/mL"}, {"measurement": "EC50", "setting": "[2]", "value": "> 20", "unit": "µg/mL"}, {"measurement": "EC50", "setting": "[3]", "value": "> 20", "unit": "µg/mL"}]}, {"smiles": "C=C1C(=O)O[C@H]2[C@H]1[C@H](OC(=O)/C(C)=C/C)C[C@H](C)[C@H](O)CC(=O)[C@]1(C)O[C@H]21", "note": "[EUPAKIRUNSIN C]", "values": [{"measurement": "EC50", "setting": "[1]", "value": 8.6, "unit": "µg/mL"}, {"measurement": "EC50", "setting": "[2]", "value": 8.1, "unit": "µg/mL"}, {"measurement": "EC50", "setting": "[3]", "value": 7.1, "unit": "µg/mL"}]}, {"smiles": "C=C1C(=O)O[C@H]2/C=C(\\C)[C@]3(O)CC[C@](C)(C[C@@H](OC(=O)/C(C)=C/C)[C@@H]12)O3", "note": "[EUPAKIRUNSIN D]", "values": [{"measurement": "EC50", "setting": "[1]", "value": 5, "unit": "µg/mL"}, {"measurement": "EC50", "setting": "[2]", "value": 4.8, "unit": "µg/mL"}, {"measurement": "EC50", "setting": "[3]", "value": 5.8, "unit": "µg/mL"}]}, {"smiles": "C=C1C(=O)O[C@H]2/C=C(\\C)C(=O)[C@@H]3O[C@H]3[C@](C)(O)C[C@@H](OC(=O)/C(C)=C/C)[C@@H]12", "note": "[EUPAKIRUNSIN E]", "values": [{"measurement": "EC50", "setting": "[1]", "value": "> 20", "unit": "µg/mL"}, {"measurement": "EC50", "setting": "[2]", "value": "> 20", "unit": "µg/mL"}, {"measurement": "EC50", "setting": "[3]", "value": "> 20", "unit": "µg/mL"}]}, {"smiles": "C=C1C(=O)O[C@H]2/C=C(/C)[C@@H](O)C[C@H]3O[C@@]3(C)C[C@@H](OC(=O)/C(C)=C/C)[C@@H]12", "note": "[HELIANGIN]", "values": [{"measurement": "EC50", "setting": "[1]", "value": 2, "unit": "µg/mL"}, {"measurement": "EC50", "setting": "[2]", "value": 1.8, "unit": "µg/mL"}, {"measurement": "EC50", "setting": "[3]", "value": 4.4, "unit": "µg/mL"}]}]}
